T cruzi repl – T. cruzi replication inhibition; T. cruzi beta-gal in NIH3T3, luminescence, 90 h; inhibition, % (no concentration beside the values); 300,000 tested, 1.4% active; AID 1885;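 active means mean inhibition across valid replicates above about 55%, limit read from the data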;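 further: signal also drops with host cell toxicity which is not excluded here; 0% = plate median of DMSO wells and 100% = zero luminescence signal; higher percent means less beta-gal luminescence so fewer parasites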
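System – NIH/3T3 host cells with β-galactosidase reporter T. cruzi · Doses – single 50 nL compound addition per well in DMSO · Reagent – 5000 T. cruzi trypomastigotes/well · Medium – Low-serum DMEM with 2% FBS · Timing – ≥90 h infection period, 3 h prior cell attachment · Evaluation – parasite load inhibition, % · Technique – GalScreen luminescence, 60 min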
Lmaj promast – Leishmania major promastigote growth inhibition; inhibition, % at 10 µM; 200,000 tested, 9% active; Leishmania major promastigotes, resazurin fluorescence viability; in the data active means inhibition above about 50%;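 further: promastigotes grown with compound for 44 hours at 28 °C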
CSC inhib – cancer stem cell inhibition. cancer stem cell-like cells viability, luminescence. inhibition, % at 7.5 µM. 300,000 tested, 1.1% active. AID 2717; in the data active means inhibition above about 75%; tested in HMLE shEcad cells
SKKanGAS inh – SKKanGAS growth inhibition; inhibition, % at 7.5 µM; 300,000 tested, 1.3% active; S. pyogenes SKKanGAS, kanamycin growth, BacTiter-Glo, 6 h;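 active means mean replicate score, as percent of positive control median, at least 50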;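 further: strain carries kanamycin resistance gene driven by streptokinase promoter and grows in 40 µg/ml kanamycin; loss of luminescence reflects streptokinase promoter inhibition or plain growth inhibition; 0% = median of DMSO wells and 100% = positive control at its reference dose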
Beta apoptosis – beta cell apoptosis inhibition. protection from apoptosis, % (no concentration beside the values). INS-1E cytokine-induced death, ATP luminescence, 48 h; percent of positive-control rescue, neutral wells zero. 300,000 tested, 0.8% active;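 active means Every replicate reaches about 75%, or at least half do and their mean reaches it too, limit read from the data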;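 further: 0% = cytokine-treated negative control wells and 100% = positive control rescue; higher means more ATP so stronger rescue from cytokine killing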
Mdm2-MdmX inh – inhibitors of human Mdm2/MdmX interaction | inhibition, % at 8 µM | 330,000 tested, 3% active | SaOS-2 split-luciferase Mdm2/MdmX complementation, luminescence;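 active means inhibition of at least 50% at 8 µM in the primary screen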
Target sequence (O15151 whole entry, looked up): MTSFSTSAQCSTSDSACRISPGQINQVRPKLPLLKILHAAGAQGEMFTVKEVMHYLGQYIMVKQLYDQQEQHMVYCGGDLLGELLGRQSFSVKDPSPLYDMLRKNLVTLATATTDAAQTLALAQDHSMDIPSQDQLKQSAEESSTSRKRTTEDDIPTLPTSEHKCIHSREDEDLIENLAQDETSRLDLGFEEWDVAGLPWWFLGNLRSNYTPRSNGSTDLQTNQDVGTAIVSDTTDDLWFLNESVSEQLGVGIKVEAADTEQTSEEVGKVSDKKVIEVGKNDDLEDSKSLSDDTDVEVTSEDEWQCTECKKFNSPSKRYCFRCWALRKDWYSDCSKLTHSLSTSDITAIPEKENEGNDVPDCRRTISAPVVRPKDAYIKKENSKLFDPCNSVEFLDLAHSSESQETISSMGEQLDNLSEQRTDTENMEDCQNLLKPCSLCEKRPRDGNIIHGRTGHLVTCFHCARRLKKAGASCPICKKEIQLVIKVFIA
Target sequence (Q00987 whole entry, looked up): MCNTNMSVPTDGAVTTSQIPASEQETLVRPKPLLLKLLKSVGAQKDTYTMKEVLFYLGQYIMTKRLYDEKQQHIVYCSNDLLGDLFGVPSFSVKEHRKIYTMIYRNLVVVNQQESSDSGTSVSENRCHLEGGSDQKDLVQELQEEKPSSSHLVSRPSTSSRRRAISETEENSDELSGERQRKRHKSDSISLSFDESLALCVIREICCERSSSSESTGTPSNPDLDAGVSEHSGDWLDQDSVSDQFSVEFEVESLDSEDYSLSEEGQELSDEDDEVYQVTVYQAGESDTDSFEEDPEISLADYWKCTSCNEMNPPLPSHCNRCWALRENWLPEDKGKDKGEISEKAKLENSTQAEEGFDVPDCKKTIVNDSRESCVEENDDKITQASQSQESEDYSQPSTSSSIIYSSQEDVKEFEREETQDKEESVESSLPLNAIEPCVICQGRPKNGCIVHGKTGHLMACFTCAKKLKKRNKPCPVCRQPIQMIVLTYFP
Mdm2-MdmX conf – confirmation of human Mdm2/MdmX interaction inhibitors | 10,000 tested, 55% active | AID 489028 | shares compounds with Mdm2-MdmX inh | inhibition, % at 8 µM | Mdm2-MdmX binding, luminescent assay; in the data active means inhibition above about 40%
FLuc counter – full-length luciferase inhibition in Mdm2/MdmX counter-screen; SaOS-2 full-length luciferase counterscreen, luminescence; shares compounds with Mdm2-MdmX inh; AID 504607; 6,200 tested, 77% active; inhibition, % at 8 µM;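 active means mean inhibition at 8 µM reaching about 37%, which flags the compound as non-specific, limit read from the data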;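 further: p53-null SaOS-2 cells with luciferase driven by a doxycycline-inducible promoter; compound on cells about two nights before reading with doxycycline added after day one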
An asterisk follows results filed as active. The list is not random: actives were taken first. Their share in the collection is about 9.4%.

For CCc1ccc(OCC(=O)NC(NC(=S)Nc2ccc(Cl)cc2)C(Cl)(Cl)Cl)cc1 (stereo not given) the results were T cruzi repl 54.0, Lmaj promast 60.8*, CSC inhib 4.1, SKKanGAS inh 17.5, Beta apoptosis 23.1, Mdm2-MdmX inh 84.3*, Mdm2-MdmX conf 92.1* and FLuc counter 22.0.
Screening Fc1ccc(-c2nnc(NC3=NCCCCC3)o2)cc1 returned T cruzi repl -13.4, Lmaj promast -15.4, CSC inhib 19.3, SKKanGAS inh 14.9, Beta apoptosis 13.9, Mdm2-MdmX inh 54.5*, Mdm2-MdmX conf 49.5* and FLuc counter 54.6*.
`Cc1cc(C)cc(NC(=O)COC(=O)CCn2c(C)csc2=O)c1` gave CSC inhib 8.1, Beta apoptosis 1.3 and Mdm2-MdmX inh -1.8.
`CC(C)(O)C1CC[C@@](C)([C@@H]2CC[C@]3(C)[C@H]2[C@H](O)CC2[C@@]4(C)CCC(O)C(C)(C)C4C(OC4OC(CO)C(O)C(O)C4O[C@@H]4OCC(O)C(O)C4O)C[C@]23C)O1` (stereo not given in full) gave CSC inhib -17.4, Beta apoptosis 0.1 and Mdm2-MdmX inh 17.7.
For S=C(NCc1cccs1)Nc1cc(Cl)cc(Cl)c1 the results were T cruzi repl 32.1, CSC inhib 60.8, SKKanGAS inh 65.8*, Beta apoptosis 9.0, Mdm2-MdmX inh 60.7* and Mdm2-MdmX conf 18.7.
For Cc1ccc(-c2nc3ncccc3o2)cc1NC(=O)c1sc2ccccc2c1Cl the results were T cruzi repl -9.1, Lmaj promast -0.8, CSC inhib 70.4, SKKanGAS inh -1.8, Beta apoptosis -1.1, Mdm2-MdmX inh 82.9* and Mdm2-MdmX conf 26.4.
For CCOc1ccc2c(c1)-c1c(ssc1=S)C(C)(C)N2 the results were T cruzi repl 50.4, Lmaj promast 14.5, CSC inhib 71.3, SKKanGAS inh -17.7, Beta apoptosis 6.7 and Mdm2-MdmX inh 44.7.
`COc1ccccc1-c1c(C#N)c(N)nc2c1CCc1ccccc1-2` gave T cruzi repl 44.0, Lmaj promast 86.8*, SKKanGAS inh -4.3, Mdm2-MdmX inh 69.8*, Mdm2-MdmX conf 70.5* and FLuc counter 52.9*.
Screening Cc1ccc(C(=O)NC(=S)N(C)Cc2ccccc2)cc1 returned T cruzi repl -6.5, CSC inhib 10.6, SKKanGAS inh -7.9, Beta apoptosis 8.1 and Mdm2-MdmX inh -10.8.
Screening Cc1ccc(C(=O)c2ccc(C)cc2)cc1 returned T cruzi repl -8.9, Lmaj promast -5.5, CSC inhib -15.0, SKKanGAS inh 1.3, Beta apoptosis -4.4 and Mdm2-MdmX inh 15.4.
`CC(C(=O)N1c2ccccc2CC1C)N1CCN(S(=O)(=O)c2ccccc2F)CC1` (stereo not given) gave CSC inhib 7.6, Beta apoptosis -4.6 and Mdm2-MdmX inh -0.3.
Screening COc1cc(OC)c(C(=O)OCC(=O)c2ccc3c(c2)NC(=O)CO3)cc1OC returned CSC inhib -5.6, Beta apoptosis 0.8 and Mdm2-MdmX inh 4.1.
Screening Cc1ccc(C(=O)NCc2ccco2)cc1S(=O)(=O)N1CCCCC1 returned T cruzi repl -4.0, Lmaj promast 6.5, SKKanGAS inh -1.3 and Mdm2-MdmX inh 13.0.
`CCOC(=O)NC(=O)/C(C#N)=N\Nc1cccc(Cl)c1` gave T cruzi repl -12.7, CSC inhib 36.6, SKKanGAS inh 8.2, Beta apoptosis 0.8, Mdm2-MdmX inh 58.6*, Mdm2-MdmX conf 63.6* and FLuc counter 57.9*.
Screening CCc1ccc(/C=C/c2c([N+](=O)[O-])c(=O)n(C)c(=O)n2C)cc1 returned T cruzi repl 21.2, CSC inhib 17.5, SKKanGAS inh 49.9*, Beta apoptosis 1.8, Mdm2-MdmX inh 64.0*, Mdm2-MdmX conf 43.5* and FLuc counter 39.8*.
Screening O=c1nc(/C=C/c2ccc(O)c(O)c2)oc2ccccc12 returned T cruzi repl -47.2 and SKKanGAS inh 0.6.
`c1ccc(CN2CCC(Nc3nc(-c4ccccc4)nc4ccccc34)CC2)cc1` gave T cruzi repl 25.8, Lmaj promast 99.8*, CSC inhib 139.0*, SKKanGAS inh -0.4, Beta apoptosis 35.1, Mdm2-MdmX inh 83.1*, Mdm2-MdmX conf 39.0 and FLuc counter 84.9*.
For CCN1CCN(CC(=O)c2ccc(OC)cc2)CC1 the results were T cruzi repl 15.8, Lmaj promast -1.2, CSC inhib 11.1, SKKanGAS inh 2.5, Beta apoptosis -4.0 and Mdm2-MdmX inh -19.9.
For CCCCCn1c(=S)[nH]c2ncccc2c1=O the results were T cruzi repl -4.2, Lmaj promast -6.2, CSC inhib -1.7, SKKanGAS inh 1.8, Beta apoptosis 1.0 and Mdm2-MdmX inh 32.1.
CC(C)OC(=O)c1cc2c(ccn2C)n1CC(=O)N(Cc1ccccc1)c1ccccc1 was read as T cruzi repl 51.3, Lmaj promast 42.2, CSC inhib 23.9, SKKanGAS inh 18.3, Beta apoptosis 7.9, Mdm2-MdmX inh 86.3*, Mdm2-MdmX conf 53.8* and FLuc counter 64.8*.
Screening COc1cccc(-n2c(SCC(=O)N3CCOCC3)nc3c([nH]c4ccccc43)c2=O)c1 returned T cruzi repl 20.2, Lmaj promast -10.4, CSC inhib -8.9, SKKanGAS inh 5.4, Beta apoptosis -3.4, Mdm2-MdmX inh 64.6* and Mdm2-MdmX conf 13.2.
CCc1ccc(OCC(=O)NC(=S)Nc2ccc(C(=O)O)cc2)cc1 was read as T cruzi repl -11.2, CSC inhib 3.5, SKKanGAS inh 3.5, Beta apoptosis -1.5 and Mdm2-MdmX inh 21.5.
CC1=C(C)/C(=N\OS(=O)(=O)c2ccccc2)C=CC1=O was read as T cruzi repl 54.8*, Lmaj promast 100.5*, CSC inhib 3.6, SKKanGAS inh 0.7, Beta apoptosis 113.2*, Mdm2-MdmX inh 94.8*, Mdm2-MdmX conf 83.6* and FLuc counter 52.5*.
For CC(C)NCC(O)Cn1c2c(c3ccccc31)CCc1c-2cnn1-c1ccccc1 (stereo not given) the results were T cruzi repl 39.6, Lmaj promast 100.5*, CSC inhib 14.3, SKKanGAS inh 3.8, Beta apoptosis 113.4*, Mdm2-MdmX inh 98.1*, Mdm2-MdmX conf 73.7* and FLuc counter 12.2.
For Cc1cc(N/N=C/c2ccccc2Cl)nc(NCc2ccccc2)n1 the results were T cruzi repl 31.3, Lmaj promast 86.4*, CSC inhib 93.6*, SKKanGAS inh 15.4, Beta apoptosis 35.1, Mdm2-MdmX inh 71.7* and Mdm2-MdmX conf 38.2.
Screening Cn1ccsc1=NC(=O)c1ccccc1F returned T cruzi repl -5.2, Lmaj promast -3.3, CSC inhib -9.9, SKKanGAS inh 3.5, Beta apoptosis 0.0 and Mdm2-MdmX inh -32.5.

Screens (PubChem)
